# Test system: not listed separately
# Experiment: Octanol-water partition coefficient, logD of the compound at pH 2 by HPLC analysis
# Format: physicochemical
# Conditions: not given
row,SMILES,logD
1,CN(C)C(=O)c1ccc2cccccc1-2,2.1

# Same assay, conditions: read-out: logD
row,SMILES,logD
1,CN(C)C(=O)Cc1ccc2cccc-2cc1,2.5
2,O=C(NCCO)c1ccc2ccc(C(=O)c3ccccc3)c-2cc1,2.3
3,c1cc2ccc(CN3CCCCC3)ccc-2c1,0.8

# Test system: not listed separately
# Experiment: Photostability of the compound at pH 5.3 assessed as compound degradation administered as solution irradiated with sun light and measured after 7 days by HPLC analysis
# Format: physicochemical
# Conditions: time 7 day, read-out: Drug degradation
# Method in brief: (§1)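 Compound in solution was kept for 7 days under "mild" light-stress conditions, with no pH adjustment. The pH listed for each compound is the solution's own intrinsic pH. Result is % degradation of parent.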
row,SMILES,degraded at 168 h
1,CN(C)C(=O)Cc1ccc2cccc-2cc1,12%

# Target: Cytochrome P450 2C19 (Homo sapiens, UniProt P33261)
# Experiment: Inhibition of CYP2C19 in human liver microsomes using mephenytoin as substrate preincubated with compound followed by NADPH addition by LC-MS/MS analysis
# Format: ADME, Microsome
# Conditions: not given
# Sequence of Cytochrome P450 2C19 (P33261 whole entry): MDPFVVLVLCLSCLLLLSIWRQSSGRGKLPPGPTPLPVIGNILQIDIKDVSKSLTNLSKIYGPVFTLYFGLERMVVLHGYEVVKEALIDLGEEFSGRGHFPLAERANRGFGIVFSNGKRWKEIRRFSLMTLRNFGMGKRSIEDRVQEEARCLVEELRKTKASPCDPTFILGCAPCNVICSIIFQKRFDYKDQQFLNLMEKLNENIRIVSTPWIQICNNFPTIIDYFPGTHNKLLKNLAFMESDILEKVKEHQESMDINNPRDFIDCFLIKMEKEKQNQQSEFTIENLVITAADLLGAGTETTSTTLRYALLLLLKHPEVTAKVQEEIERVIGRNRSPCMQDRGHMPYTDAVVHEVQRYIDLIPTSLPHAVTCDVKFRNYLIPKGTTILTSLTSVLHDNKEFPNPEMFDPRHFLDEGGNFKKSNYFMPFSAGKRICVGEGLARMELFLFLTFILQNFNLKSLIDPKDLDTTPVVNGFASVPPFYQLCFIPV
row,SMILES,IC50
1,O=C(NCCO)c1ccc2ccc(C(=O)c3ccccc3)c-2cc1,> 50 µM
2,CN(C)C(=O)c1ccc2cccccc1-2,> 50 µM
3,c1cc2ccc(CN3CCCCC3)ccc-2c1,2.3 µM

# Test system: not listed separately
# Experiment: Photostability of the compound at pH 8.6 assessed as compound degradation administered as solution irradiated with sun light and measured after 7 days by HPLC analysis
# Format: physicochemical
# Conditions: time 7 day, read-out: Drug degradation
# Method in brief: as §1
row,SMILES,degraded at 168 h
1,CN(C)C(=O)c1ccc2cccccc1-2,3%

# Target: Cytochrome P450 2C9 (Homo sapiens, UniProt P11712)
# Experiment: Inhibition of CYP2C9 in human liver microsomes using diclofenac as substrate preincubated with compound followed by NADPH addition by LC-MS/MS analysis
# Format: ADME, Microsome
# Conditions: not given
# Sequence of Cytochrome P450 2C9 (P11712 whole entry): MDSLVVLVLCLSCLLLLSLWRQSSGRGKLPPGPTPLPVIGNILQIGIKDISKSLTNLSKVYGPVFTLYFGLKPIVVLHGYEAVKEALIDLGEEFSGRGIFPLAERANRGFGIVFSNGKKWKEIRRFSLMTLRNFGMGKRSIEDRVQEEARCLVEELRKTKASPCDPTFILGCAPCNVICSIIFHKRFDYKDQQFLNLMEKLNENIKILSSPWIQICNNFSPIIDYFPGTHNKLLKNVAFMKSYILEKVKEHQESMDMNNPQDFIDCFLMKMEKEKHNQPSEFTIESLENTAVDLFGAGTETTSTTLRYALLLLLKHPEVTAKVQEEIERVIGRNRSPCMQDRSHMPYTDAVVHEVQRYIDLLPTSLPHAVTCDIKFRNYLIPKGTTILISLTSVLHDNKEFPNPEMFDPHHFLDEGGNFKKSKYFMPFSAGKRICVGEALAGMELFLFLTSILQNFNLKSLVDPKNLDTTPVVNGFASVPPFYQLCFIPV
row,SMILES,IC50
1,O=C(NCCO)c1ccc2ccc(C(=O)c3ccccc3)c-2cc1,> 50 µM
2,CN(C)C(=O)c1ccc2cccccc1-2,> 50 µM
3,c1cc2ccc(CN3CCCCC3)ccc-2c1,> 50 µM

# Target: Cytochrome P450 3A4 (Homo sapiens, UniProt P08684)
# Experiment: Inhibition of CYP3A4 in human liver microsomes using midazolam as substrate preincubated with compound followed by NADPH addition by LC-MS/MS analysis
# Format: ADME, Microsome
# Conditions: not given
# Sequence of Cytochrome P450 3A4 (P08684 whole entry): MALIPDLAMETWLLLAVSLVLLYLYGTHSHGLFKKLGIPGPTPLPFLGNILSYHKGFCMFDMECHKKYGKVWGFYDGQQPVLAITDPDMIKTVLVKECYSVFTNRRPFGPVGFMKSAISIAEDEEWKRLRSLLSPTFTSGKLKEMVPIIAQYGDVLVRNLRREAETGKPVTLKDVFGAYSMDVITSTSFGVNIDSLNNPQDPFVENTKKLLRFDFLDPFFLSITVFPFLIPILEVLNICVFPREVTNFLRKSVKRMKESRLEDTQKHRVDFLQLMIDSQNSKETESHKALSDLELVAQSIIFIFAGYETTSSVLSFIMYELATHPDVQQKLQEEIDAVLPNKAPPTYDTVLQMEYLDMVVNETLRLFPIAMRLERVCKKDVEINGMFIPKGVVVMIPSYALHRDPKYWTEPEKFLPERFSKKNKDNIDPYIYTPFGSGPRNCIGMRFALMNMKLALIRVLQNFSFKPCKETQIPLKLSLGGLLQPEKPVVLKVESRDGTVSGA
row,SMILES,IC50
1,O=C(NCCO)c1ccc2ccc(C(=O)c3ccccc3)c-2cc1,> 50 µM
2,CN(C)C(=O)c1ccc2cccccc1-2,> 50 µM
3,c1cc2ccc(CN3CCCCC3)ccc-2c1,> 50 µM

# Test system: not listed separately
# Experiment: Photostability of the compound at pH 8.7 assessed as compound degradation administered as solution irradiated with sun light and measured after 7 days by HPLC analysis
# Format: physicochemical
# Conditions: time 7 day, read-out: Drug degradation
# Method in brief: as §1
row,SMILES,degraded at 168 h
1,c1cc2ccc(CN3CCCCC3)ccc-2c1,3.5%

# Test system: not listed separately
# Experiment: Lipophilicity, logP of the compound
# Format: physicochemical
# Conditions: octanol/water
row,SMILES,logP
1,CN(C)C(=O)c1ccc2cccccc1-2,1.6

# Same assay, conditions: octanol/water; read-out: logP
row,SMILES,logP
1,CN(C)C(=O)Cc1ccc2cccc-2cc1,2.2
2,O=C(NCCO)c1ccc2ccc(C(=O)c3ccccc3)c-2cc1,2.2
3,c1cc2ccc(CN3CCCCC3)ccc-2c1,> 5.5

# Test system: not listed separately
# Experiment: Aqueous solubility of the compound at pH 2.2 incubated for 24 hrs under shaking condition by LC-UV analysis
# Format: physicochemical
# Conditions: aqueous medium
# Method in brief: (§2)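 The highest concentration tested was 250 μM, so results are capped at that level. Values are reported in µg/ml.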
row,SMILES,solubility thermodynamic at 24 h
1,CN(C)C(=O)Cc1ccc2cccc-2cc1,> 44 µg/mL
2,O=C(NCCO)c1ccc2ccc(C(=O)c3ccccc3)c-2cc1,14 µg/mL
3,CN(C)C(=O)c1ccc2cccccc1-2,> 43 µg/mL
4,c1cc2ccc(CN3CCCCC3)ccc-2c1,> 56 µg/mL

# Target: T1, Cytochrome P450 2C8 (Homo sapiens, UniProt P10632)
# T1 sequence (P10632 whole entry): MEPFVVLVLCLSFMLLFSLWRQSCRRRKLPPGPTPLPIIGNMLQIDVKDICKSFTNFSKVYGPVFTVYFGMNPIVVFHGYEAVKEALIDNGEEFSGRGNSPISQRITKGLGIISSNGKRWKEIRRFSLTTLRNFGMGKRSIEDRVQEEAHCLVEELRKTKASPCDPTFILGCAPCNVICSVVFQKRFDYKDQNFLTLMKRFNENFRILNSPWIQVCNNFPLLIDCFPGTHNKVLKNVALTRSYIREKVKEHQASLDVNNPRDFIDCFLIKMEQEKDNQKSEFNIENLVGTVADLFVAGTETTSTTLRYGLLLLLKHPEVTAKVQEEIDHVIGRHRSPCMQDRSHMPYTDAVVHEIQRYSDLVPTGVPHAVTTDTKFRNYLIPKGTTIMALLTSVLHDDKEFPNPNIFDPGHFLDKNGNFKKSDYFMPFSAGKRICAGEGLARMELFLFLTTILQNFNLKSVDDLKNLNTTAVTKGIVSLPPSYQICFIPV
# Experiment: Inhibition of CYP2C8 in human liver microsomes using amodiaquine as substrate preincubated with compound followed by NADPH addition by LC-MS/MS analysis
# Format: ADME, Microsome
# Conditions: not given
row,SMILES,IC50
1,O=C(NCCO)c1ccc2ccc(C(=O)c3ccccc3)c-2cc1,> 50 µM
2,CN(C)C(=O)c1ccc2cccccc1-2,> 50 µM
3,c1cc2ccc(CN3CCCCC3)ccc-2c1,> 50 µM

# Test system: not listed separately
# Experiment: Aqueous solubility of the compound at pH 6.8 incubated for 24 hrs under shaking condition by LC-UV analysis
# Format: physicochemical
# Conditions: aqueous medium
# Method in brief: as §2
row,SMILES,solubility thermodynamic at 24 h
1,CN(C)C(=O)Cc1ccc2cccc-2cc1,> 43 µg/mL
2,O=C(NCCO)c1ccc2ccc(C(=O)c3ccccc3)c-2cc1,4 µg/mL
3,CN(C)C(=O)c1ccc2cccccc1-2,> 40 µg/mL
4,c1cc2ccc(CN3CCCCC3)ccc-2c1,31 µg/mL

# Target: Cytochrome P450 2D6 (Homo sapiens, UniProt P10635)
# Experiment: Inhibition of CYP2D6 in human liver microsomes using dextromethorphan as substrate preincubated with compound followed by NADPH addition by LC-MS/MS analysis
# Format: ADME, Microsome
# Conditions: not given
# Sequence of Cytochrome P450 2D6 (P10635 whole entry): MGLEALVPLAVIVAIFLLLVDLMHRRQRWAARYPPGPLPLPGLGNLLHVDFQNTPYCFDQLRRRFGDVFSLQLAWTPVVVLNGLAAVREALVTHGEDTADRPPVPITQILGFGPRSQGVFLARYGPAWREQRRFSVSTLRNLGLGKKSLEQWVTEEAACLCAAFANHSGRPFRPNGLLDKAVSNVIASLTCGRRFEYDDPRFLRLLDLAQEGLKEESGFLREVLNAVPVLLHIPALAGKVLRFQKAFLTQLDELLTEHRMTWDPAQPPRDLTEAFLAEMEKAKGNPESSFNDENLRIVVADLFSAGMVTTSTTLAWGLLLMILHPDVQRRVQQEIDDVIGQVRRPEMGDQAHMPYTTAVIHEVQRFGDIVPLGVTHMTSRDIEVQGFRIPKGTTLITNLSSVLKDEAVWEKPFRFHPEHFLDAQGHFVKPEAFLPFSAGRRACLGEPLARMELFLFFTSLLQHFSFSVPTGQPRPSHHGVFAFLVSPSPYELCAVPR
row,SMILES,IC50
1,O=C(NCCO)c1ccc2ccc(C(=O)c3ccccc3)c-2cc1,> 50 µM
2,CN(C)C(=O)c1ccc2cccccc1-2,> 50 µM
3,c1cc2ccc(CN3CCCCC3)ccc-2c1,17 µM

# Test system: not listed separately
# Experiment: Octanol-water partition coefficient, logD of the compound at pH 11 by HPLC analysis
# Format: physicochemical
# Conditions: read-out: logD
row,SMILES,logD
1,CN(C)C(=O)Cc1ccc2cccc-2cc1,2.2
2,O=C(NCCO)c1ccc2ccc(C(=O)c3ccccc3)c-2cc1,2.2
3,CN(C)C(=O)c1ccc2cccccc1-2,1.6
4,c1cc2ccc(CN3CCCCC3)ccc-2c1,> 5.5

# Test system: not listed separately
# Experiment: Photostability of the compound assessed as compound degradation administered as aqueous solution irradiated with UV and measured after 24 hrs by HPLC analysis
# Conditions: not given
row,SMILES,degraded at 24 h
1,CN(C)C(=O)c1ccc2cccccc1-2,100%

# Test system: not listed separately
# Experiment: Permeability of the compound at pH 7.4 by PAMPA assay
# Format: ADME
# Conditions: read-out: permeability
row,SMILES,Papp
1,CN(C)C(=O)Cc1ccc2cccc-2cc1,8.7 ×10⁻⁶ cm/s
2,O=C(NCCO)c1ccc2ccc(C(=O)c3ccccc3)c-2cc1,1.8 ×10⁻⁶ cm/s
3,CN(C)C(=O)c1ccc2cccccc1-2,7.6 ×10⁻⁶ cm/s
4,c1cc2ccc(CN3CCCCC3)ccc-2c1,3.4 ×10⁻⁶ cm/s

# Test system: not listed separately
# Experiment: Hydrolytic stability of the compound in aqueous HCl assessed as compound decomposition measured after 3 days by HPLC analysis
# Format: physicochemical
# Conditions: time 3 day, read-out: Drug degradation
# Method in brief: (§3)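 Compound was held for 3 days at 40 °C in 0.1 M HCl in water or in aqueous buffer at pH 7.4. Dissolution was confirmed by eye, and decomposition is reported as % loss of parent.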
row,SMILES,degraded at 72 h
1,CN(C)C(=O)Cc1ccc2cccc-2cc1,2%
2,CN(C)C(=O)c1ccc2cccccc1-2,< 0.5%

# Test system: not listed separately
# Experiment: Cytotoxicity against human HepG2 cells assessed as cell growth inhibition incubated for 24 hrs by MTT assay
# Format: toxicity, cell-based
# Conditions: not given
# Method in brief: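 HepG2 human hepatoma cells were exposed to compound at concentrations up to 400 µM and viability was read by MTT. The result is given in µM.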
row,SMILES,EC50 at 24 h
1,CN(C)C(=O)c1ccc2cccccc1-2,> 400 µM

# Test system: not listed separately
# Experiment: Photostability of the compound at pH 5.8 assessed as compound degradation administered as solution irradiated with sun light and measured after 7 days by HPLC analysis
# Format: physicochemical
# Conditions: time 7 day, read-out: Drug degradation
# Method in brief: as §1
row,SMILES,degraded at 168 h
1,O=C(NCCO)c1ccc2ccc(C(=O)c3ccccc3)c-2cc1,< 0.5%

# Test system: not listed separately
# Experiment: Photostability of the compound assessed as compound degradation administered as solid irradiated with sun light and measured after 7 days by HPLC analysis
# Conditions: not given
row,SMILES,degraded at 168 h
1,CN(C)C(=O)Cc1ccc2cccc-2cc1,< 0.5%
2,O=C(NCCO)c1ccc2ccc(C(=O)c3ccccc3)c-2cc1,< 0.5%
3,CN(C)C(=O)c1ccc2cccccc1-2,< 0.5%
4,c1cc2ccc(CN3CCCCC3)ccc-2c1,< 0.5%

# Test system: not listed separately
# Experiment: Hydrolytic stability of the compound in aqueous buffer at pH 7.4 assessed as compound decomposition measured after 3 days by HPLC analysis
# Format: physicochemical
# Conditions: time 3 day, read-out: Drug degradation
# Method in brief: as §3
row,SMILES,degraded at 72 h
1,CN(C)C(=O)Cc1ccc2cccc-2cc1,< 0.5%
2,CN(C)C(=O)c1ccc2cccccc1-2,< 0.5%

# Test system: not listed separately
# Experiment: Stability of the compound at pH 7.4 assessed as half life measured after 24 hrs in presence of GSH by HPLC analysis
# Format: physicochemical
# Conditions: solution with GSH
row,SMILES,half-life
1,CN(C)C(=O)Cc1ccc2cccc-2cc1,> 41.7 days
2,CN(C)C(=O)c1ccc2cccccc1-2,> 41.7 days

# Test system: not listed separately
# Experiment: Aqueous solubility of the compound at pH 4.5 incubated for 24 hrs under shaking condition by LC-UV analysis
# Format: physicochemical
# Conditions: aqueous medium
# Method in brief: as §2
row,SMILES,solubility thermodynamic at 24 h
1,CN(C)C(=O)Cc1ccc2cccc-2cc1,> 45 µg/mL
2,O=C(NCCO)c1ccc2ccc(C(=O)c3ccccc3)c-2cc1,6 µg/mL
3,CN(C)C(=O)c1ccc2cccccc1-2,> 44 µg/mL

# Test system: not listed separately
# Experiment: Metabolic stability in human liver microsomes assessed as hepatic blood flow at 1 uM preincubated with compound followed by NADPH addition by LC-MS/MS analysis
# Format: ADME, Microsome
# Conditions: read-out: QH
row,SMILES,hepatic extraction ratio at 1 µM
1,CN(C)C(=O)Cc1ccc2cccc-2cc1,0.27
2,O=C(NCCO)c1ccc2ccc(C(=O)c3ccccc3)c-2cc1,< 0.23
3,CN(C)C(=O)c1ccc2cccccc1-2,0.67
4,c1cc2ccc(CN3CCCCC3)ccc-2c1,0.75

# Reference: ChEMBL document CHEMBL5120825, “The azulene scaffold from a medicinal chemist's perspective: Physicochemical and in vitro parameters relevant for drug discovery” (Eur J Med Chem, 2022)
